Measurements: ChEMBL document CHEMBL2412970, “Synthesis and anticancer activity of 2,4-disubstituted furo[3,2-b]indole derivatives” (Eur J Med Chem, 2013)

Key:
[1] = test system: Detroit 551; assay: Cytotoxicity against human Detroit 551 cells after 48 hrs by MTT assay; type: cell-based; conditions: Detroit 551, 48 h
[2] = test system: A498; assay: Cytotoxicity against human A498 cells after 48 hrs by MTT assay; type: functional, cell-based; conditions: A498, 48 h
[3] = test system: COLO 205; assay: Cytotoxicity against human COLO205 cells after 48 hrs by MTT assay; type: functional, cell-based; conditions: COLO 205, 48 h
In short: (§1)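 Cells were treated with a range of concentrations for 48 h. Viability was read by MTT: formazan was dissolved in DMSO and absorbance read at 570 nm. Untreated or 0.1% DMSO cells served as control. Data are mean from three independent experiments. HL-60, H460 and COLO 205 were kept in RPMI-1640 with 10% FBS and penicillin/streptomycin.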

[4] = Cytotoxicity against human Hep3B cells after 48 hrs by MTT assay; type: functional, cell-based, Hep 3B2
[5] = Cytotoxicity against human H460 cells after 48 hrs by MTT assay; type: functional, cell-based; conditions: NCI-H460, 48 h; in short: as §1
[6] = test system: HL-60; assay: Cytotoxicity against human HL60 cells after 48 hrs by MTT assay; type: functional, cell-based; conditions: HL-60, 48 h; in short: as §1
[7] = test system: A498; assay: Ratio of YC-1 IC50 to compound IC50 for human A498 cells after 48 hrs by MTT assay; type: functional

| Structure (SMILES) | IC50 [1] [µM] | IC50 [2] [µM] | IC50 [3] [µM] | IC50 [4] [µM] | IC50 [5] [µM] | IC50 [6] [µM] | Ratio IC50 [7] |
| --- | --- | --- | --- | --- | --- | --- | --- |
| OCc1cc2[nH]c3ccccc3c2o1 | > 50 | 21.8 | > 50 | > 50 | > 50 | > 50 |  |
| COc1ccccc1Cn1c2ccccc2c2oc(CO)cc21 | 60.5 | 4.3 | 28.3 | 24.6 | 30.8 | 13.3 |  |
| O=C(O)c1cc2[nH]c3ccccc3c2o1 | > 50 | > 50 | > 50 | > 50 | > 50 | > 50 |  |
| OCc1ccc(Cn2c3ccccc3c3oc(CO)cc32)cc1 | > 50 | 0.47 | > 50 | > 50 | > 50 | > 50 |  |
| OCc1cc2c(o1)c1ccccc1n2Cc1ccc2c(c1)OCO2 | > 50 | 0.27 | > 50 | > 50 | > 50 | > 50 |  |
| COC(=O)c1cc2c(o1)c1ccccc1n2Cc1ccc(C(=O)OC)[se]1 | > 25 | > 50 | > 50 | > 25 | > 25 | > 25 |  |
| COC(=O)c1cc2c(o1)c1ccccc1n2Cc1cccc(OC)c1 | > 50 | > 50 | > 50 | > 50 | > 50 | > 50 |  |
| COC(=O)c1cc2c(o1)c1ccccc1n2Cc1ccc(Cl)cc1 | > 50 | > 50 | > 50 | > 50 | > 50 | > 50 |  |
| COC(=O)c1ccc(Cn2c3ccccc3c3oc(C(=O)OC)cc32)cc1 | > 50 | > 50 | > 50 | > 50 | > 50 | > 50 |  |
| COC(=O)c1cc2c(o1)c1ccccc1n2Cc1ccc(OC)cc1 | > 50 | > 50 | > 50 | 58.6 | > 50 | > 50 |  |
| COC(=O)c1cc2c(o1)c1ccccc1n2Cc1ccc2c(c1)OCO2 | > 50 | > 50 | > 50 | > 50 | > 50 | > 50 |  |
| COC(=O)c1cc2[nH]c3ccccc3c2o1 | > 50 | > 50 | > 50 | > 50 | > 50 | > 50 |  |
| O=C(O)c1cc2c(o1)c1ccccc1n2Cc1ccccc1 | > 50 | > 50 | > 50 | > 50 | > 50 | > 50 |  |
| OCc1cc2c(o1)c1ccccc1n2Cc1ccc(CO)s1 | > 50 | 0.69 | > 50 | > 50 | > 50 | > 50 |  |
| COC(=O)c1cc2c(o1)c1ccccc1n2Cc1ccc(F)cc1 | > 50 | > 50 | > 50 | > 50 | > 50 | > 50 |  |
| CCn1c2ccccc2c2oc(CO)cc21 | > 50 | 3.7 | > 50 | > 50 | 50 | > 50 |  |
| OCc1cc2c(o1)c1ccccc1n2Cc1ccccc1 | > 50 | 0.24 | 30.6 | 50 | > 50 | > 50 | 1.5 |
| OCc1cc2c(o1)c1ccccc1n2Cc1ccc(F)cc1 | > 50 | 0.69 | 35.9 | 44.2 | 36.7 | > 50 |  |
| OCc1ccc(-c2nn(Cc3ccccc3)c3ccccc23)o1 |  | 0.37 |  |  |  |  |  |
| OCc1cc2c(o1)c1ccccc1n2Cc1ccc(Cl)cc1 | 44.4 | 0.79 | 8.1 | 36.2 | 31.3 | 38.9 |  |
| COC(=O)c1cc2c(o1)c1ccccc1n2Cc1ccccc1Cl | > 50 | > 50 | > 25 | > 50 | > 50 | > 50 |  |

| Structure (SMILES) | IC50 [1] [µM] | IC50 [2] [µM] | IC50 [3] [µM] | IC50 [4] [µM] | IC50 [5] [µM] | IC50 [6] [µM] | Ratio IC50 [7] |
| --- | --- | --- | --- | --- | --- | --- | --- |
| COC(=O)c1cc2c(o1)c1ccccc1n2Cc1ccc(C(=O)OC)s1 | > 50 | > 50 | > 50 | > 50 | > 50 | > 50 |  |
| OCc1cc2c(o1)c1ccccc1n2Cc1cccc(Cl)c1 | > 50 | 1.1 | 26.4 | 29.8 | 50 | 14.7 |  |
| COC(=O)c1cc2c(o1)c1ccccc1n2Cc1ccccc1 | > 50 | > 50 | > 50 | > 50 | > 50 | > 50 |  |
| OCc1cc2c(o1)c1ccccc1n2Cc1ccccc1F | > 50 | 0.43 | 40.9 | 50 | > 50 | > 50 |  |
| COC(=O)c1ccc(Cn2c3ccccc3c3oc(C(=O)OC)cc32)o1 | > 50 | > 50 | > 50 | > 50 | > 50 | 50 |  |
| COc1ccc(Cn2c3ccccc3c3oc(CO)cc32)cc1 | > 50 | 0.36 | 29.8 | 45.9 | 42.9 | 54.5 |  |
| OCc1cc2c(o1)c1ccccc1n2Cc1cccc(F)c1 | > 50 | 0.59 | > 50 | 44 | 50 | 25 |  |
| OCc1cc2c(o1)c1ccccc1n2Cc1ccccc1Cl | > 50 | 5.5 | 26.7 | 43.1 | 30.5 | 16.8 |  |
| COC(=O)c1cccc(Cn2c3ccccc3c3oc(C(=O)OC)cc32)c1 | > 50 | > 50 | > 50 | 50 | > 50 | 16.5 |  |
| COC(=O)c1cc2c(o1)c1ccccc1n2Cc1cccc(Cl)c1 | > 50 | > 50 | > 50 | > 50 | > 50 | > 50 |  |
| COC(=O)c1cc2c(o1)c1ccccc1n2Cc1cccc(F)c1 | > 50 | > 50 | > 50 | > 50 | > 50 | > 50 |  |
| COC(=O)c1cc2c(o1)c1ccccc1n2C | > 50 | > 50 | > 50 | > 50 | 50 | > 50 |  |
| COc1cccc(Cn2c3ccccc3c3oc(CO)cc32)c1 | > 50 | 0.33 | 31.9 | 31.9 | 52 | 35.4 |  |
| COC(=O)c1cc2c(o1)c1ccccc1n2Cc1ccccc1OC | > 50 | > 50 | 32.9 | 50 | > 50 | 25.1 |  |
| OCc1cccc(Cn2c3ccccc3c3oc(CO)cc32)c1 | > 50 | 0.37 | > 50 | 50 | > 50 | > 50 |  |
| OCc1cc2c(o1)c1ccccc1n2Cc1ccc(CO)[se]1 | > 50 | 0.23 | > 50 | > 50 | > 50 | > 50 | 1.5 |
| CCn1c2ccccc2c2oc(C(=O)O)cc21 | > 50 | > 50 | > 50 | > 50 | > 50 | > 50 |  |
| Cn1c2ccccc2c2oc(CO)cc21 | > 50 | 4.6 | > 50 | > 50 | 50 | > 50 |  |
| Cn1c2ccccc2c2oc(C(=O)O)cc21 | > 50 | > 50 | > 50 | > 50 | > 50 | > 50 |  |
| CCn1c2ccccc2c2oc(C(=O)OC)cc21 | > 50 | > 50 | > 50 | > 50 | > 50 | > 50 |  |
| COC(=O)c1cc2c(o1)c1ccccc1n2Cc1ccccc1F | > 50 | > 50 | > 50 | > 50 | > 50 | > 50 |  |
